For this test, the target named is T1, Aromatic-L-amino-acid decarboxylase (Homo sapiens, UniProt P20711).
T1 sequence (P20711 whole entry): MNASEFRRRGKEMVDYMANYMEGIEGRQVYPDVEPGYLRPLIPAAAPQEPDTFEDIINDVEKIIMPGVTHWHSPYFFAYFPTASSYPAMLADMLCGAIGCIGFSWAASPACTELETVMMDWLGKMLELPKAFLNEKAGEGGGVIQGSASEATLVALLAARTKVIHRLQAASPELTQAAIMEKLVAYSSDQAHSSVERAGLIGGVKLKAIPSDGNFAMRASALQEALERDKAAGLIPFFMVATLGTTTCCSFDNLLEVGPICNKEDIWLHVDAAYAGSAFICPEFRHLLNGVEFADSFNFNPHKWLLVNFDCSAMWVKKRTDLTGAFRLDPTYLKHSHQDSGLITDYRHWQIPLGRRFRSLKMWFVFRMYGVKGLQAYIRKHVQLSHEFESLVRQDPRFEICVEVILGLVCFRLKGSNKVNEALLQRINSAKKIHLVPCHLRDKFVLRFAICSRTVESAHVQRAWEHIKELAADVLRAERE
Nature of the test: Inhibition of recombinant human DOPA decarboxylase assessed as inhibition of dopamine production after 30 mins by HPLC method. The gist of the method: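 Recombinant human enzyme reacted with L-DOPA (1 mM final) and PLP cofactor in pH 6.8 buffer, enzyme […] final, with or without compound, 37 °C for 30 min; stopped by heating at 100 °C for 2 min. Dopamine formed quantified by HPLC, 0.2% formic acid/methanol 9:1 eluent, UV 280 nm. IC50 from dose-response curves, 6 concentrations, each in duplicate.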

Regarding `COc1ccc2c(c1)c[n+](C)c1ccc(OC)cc21`, the IC50 (read-out: IC50) was determined as 190 µM.

As to `COc1ccc2c(c1)c1cc(OC)c(OC)cc1c[n+]2C`, the IC50 (read-out: IC50) was found to be 1170 µM. Same read-out and setting: the value for `COc1ccc2c(c1)c[n+](C)c1ccc(O)cc21` was 120 µM; that for `COc1cc2c[n+](C)c3ccccc3c2cc1OC` was 3500 µM; that for `C[n+]1cc2ccccc2c2ccccc21` was 400 µM. On to `COc1cc2c[n+](C)c3ccc(F)cc3c2cc1OC`, for which the IC50 (read-out: IC50) was 2690 µM. Still for that read-out and setting: the figure for `COc1cc2c[n+](C)c3ccc(Cl)cc3c2cc1OC` is 1390 µM; for `COc1cc2c[n+](C)c3ccc(C)cc3c2cc1OC` it is 1490 µM. As to `COc1ccc2c(c1)c[n+](C)c1ccccc21`, the IC50 (read-out: IC50) came to 950 µM. Still for that read-out and setting: the value for `COc1ccc2c(c1)c[n+](C)c1ccc(F)cc21` was 570 µM; that for `COc1ccc2c(c1)c[n+](C)c1ccc(Cl)cc21` was 930 µM. Same read-out and setting: the figure for `COc1ccc2c(c1)c[n+](C)c1ccc(C)cc21` is 600 µM. `COc1ccc2cc3[n+](cc2c1OC)CCc1cc2c(cc1-3)OCO2` [BERBERINE]: the IC50 result was “Not Active”. As for `COc1ccc2c(c[n+](C)c3c4cc5c(cc4ccc23)OCO5)c1OC` [CHELERYTHRINE], for the setting “read-out: IC50”, the IC50 worked out at 1280 µM.

For the compound `CN1Cc2c(ccc3c2OCO3)-c2ccc3cc4c(cc3c21)OCO4` [DIHYDROSANGUINARINE], the IC50 entry is “Not Active”.

For the compound `COc1cc2c[n+](C)c3c4cc5c(cc4ccc3c2cc1OC)OCO5` [NITIDINE], the IC50 (read-out: IC50) worked out at 1340 µM. The same measure, in the same setting: the figure for `C[n+]1cc2c3c(ccc2c2ccc4cc5c(cc4c21)OCO5)OCO3` [SANGUINARIUM CHLORIDE] is 200 µM.

One may read the IC50 as the point on the concentration scale where inhibition reaches its midpoint.

These data come from ChEMBL document CHEMBL3286121, “Synthesis of 5-methyl phenanthridium derivatives: a new class of human DOPA decarboxylase inhibitors” (Bioorg Med Chem Lett, 2014).
